{
  "source": "ChEMBL document CHEMBL4152379",
  "about": "“Discovery of Pyrrolidine Sulfonamides as Selective and Orally Bioavailable Antagonists of Transient Receptor Potential Vanilloid-4 (TRPV4)” (J Med Chem, 2018)",
  "key": {"[1]": {"target": "Transient receptor potential cation channel subfamily V member 4 (Homo sapiens, UniProt Q9HBA0)", "sequence (Q9HBA0 whole entry)": "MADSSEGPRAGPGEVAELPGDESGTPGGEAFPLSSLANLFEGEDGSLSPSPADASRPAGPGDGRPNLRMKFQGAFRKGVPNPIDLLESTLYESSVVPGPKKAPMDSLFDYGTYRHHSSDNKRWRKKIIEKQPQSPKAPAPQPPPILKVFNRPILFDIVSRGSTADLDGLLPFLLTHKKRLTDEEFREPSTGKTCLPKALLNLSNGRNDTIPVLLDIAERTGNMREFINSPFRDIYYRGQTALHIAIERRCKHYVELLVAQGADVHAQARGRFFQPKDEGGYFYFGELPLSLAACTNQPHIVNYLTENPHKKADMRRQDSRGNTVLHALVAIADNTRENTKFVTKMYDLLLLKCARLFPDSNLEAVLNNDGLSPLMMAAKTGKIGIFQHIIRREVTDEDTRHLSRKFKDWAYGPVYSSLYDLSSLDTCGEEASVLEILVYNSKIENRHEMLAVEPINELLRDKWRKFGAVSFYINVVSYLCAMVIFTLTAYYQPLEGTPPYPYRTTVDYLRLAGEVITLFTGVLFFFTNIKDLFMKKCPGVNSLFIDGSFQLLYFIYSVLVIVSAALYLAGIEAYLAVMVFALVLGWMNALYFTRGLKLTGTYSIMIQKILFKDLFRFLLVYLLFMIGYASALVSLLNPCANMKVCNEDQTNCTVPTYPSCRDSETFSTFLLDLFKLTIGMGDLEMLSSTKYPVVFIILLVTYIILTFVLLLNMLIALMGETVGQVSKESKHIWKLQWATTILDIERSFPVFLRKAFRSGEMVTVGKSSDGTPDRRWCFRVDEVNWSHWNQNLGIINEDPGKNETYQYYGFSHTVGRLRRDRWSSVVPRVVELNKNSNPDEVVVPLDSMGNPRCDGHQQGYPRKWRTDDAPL", "test": "Antagonist activity at human TRPV4 expressed in BHK/AC9 or HEK MSR2 cells assessed as inhibition of GSK634775-induced Ca2+ flux pre-incubated for 10 mins before agonist addition by FLIPR assay"}, "[2]": {"test": "Steady state plasma concentration in Sprague-Dawley rat at 0.08 mg/kg, iv dosed via bolus dose followed by iv infusion at 1.7 ug/kg/min for 60 mins", "assay_type": "ADME, organism-based", "conditions": "in vivo, 1 h"}, "[3]": {"test": "Clearance in iv dosed Sprague-Dawley rat", "assay_type": "ADME, organism-based", "conditions": "in vivo", "outline": "(§1)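 Male Sprague-Dawley rats with femoral vein, femoral artery and gastric catheters; noncrossover design, 2 rats per route; cassette dosing of up to five compounds. i.v. target 1 mg/kg in 5% DMSO/20% Cavitron (pH 4), infused over 30 min. Oral gastric bolus target 2 mg/kg in 5% DMSO/6% Cavitron (pH 4). Plasma sampled to 24 h and measured by HPLC−MS/MS. Noncompartmental analysis; F from dose-normalized AUC(0−∞) relative to mean i.v. AUC.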"}, "Rattus norvegicus [4]": {"species": "Rattus norvegicus", "test": "Unbound clearance in Sprague-Dawley rat", "assay_type": "ADME, organism-based", "conditions": "in vivo"}, "[5]": {"test": "Lipophilicity, log D of the compound by chromatography", "assay_type": "physicochemical"}, "Rattus norvegicus [6]": {"tested_on": "Rattus norvegicus", "test": "In vivo antagonist activity at TRPV4 in iv dosed Sprague-Dawley rat assessed as inhibition of GSK1016790A-induced reduction in mean arterial pressure at 0.03 to 0.23 mg/kg, iv dosed via bolus dose followed by iv infusion at 0.6 to 5.1 ug/kg/min for 60 mins", "assay_type": "functional, organism-based", "outline": "(§2)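 Sprague-Dawley rats given an i.v. bolus loading dose, then a 60 min continuous i.v. infusion to reach steady-state plasma exposure. Challenged with GSK1016790A at 10 μg/kg/min by 10 min i.v. infusion. Mean arterial pressure and lung wet weight/body weight ratio recorded. Mean ± SEM; comparisons by ANOVA with Dunnett's or Bonferroni post hoc tests.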"}, "[7]": {"test": "Steady state plasma concentration in Sprague-Dawley rat at 0.23 mg/kg, iv dosed via bolus dose followed by iv infusion at 5.1 ug/kg/min for 60 mins", "assay_type": "ADME, organism-based", "conditions": "in vivo, 1 h"}, "[8]": {"test": "Aqueous solubility of the compound", "assay_type": "physicochemical", "conditions": "buffer"}, "Rattus norvegicus [9]": {"tested_on": "Rattus norvegicus", "test": "In vivo antagonist activity at TRPV4 in iv dosed Sprague-Dawley rat assessed as inhibition of GSK1016790A-induced increase in lung wet weight by measuring lung weight/body weight ratio in at 0.03 to 0.23 mg/kg, iv dosed via bolus dose followed by iv infusion at 0.6 to 5.1 ug/kg/min for 60 mins", "assay_type": "functional, organism-based", "outline": "as §2"}, "[10]": {"test": "Steady state plasma concentration in Sprague-Dawley rat at 0.03 mg/kg, iv dosed via bolus dose followed by iv infusion at 0.6 ug/kg/min for 60 mins", "assay_type": "ADME, organism-based", "conditions": "in vivo, 1 h"}, "[11]": {"test": "Oral bioavailability in Sprague-Dawley rat", "assay_type": "ADME, organism-based", "conditions": "in vivo", "outline": "as §1"}, "[12]": {"test": "MRT in iv dosed Sprague-Dawley rat", "assay_type": "ADME, organism-based", "conditions": "in vivo", "outline": "as §1"}, "Rattus norvegicus [13]": {"tested_on": "Rattus norvegicus", "test": "In vivo antagonist activity at TRPV4 in iv dosed Sprague-Dawley rat assessed as inhibition of GSK1016790A-induced reduction in mean arterial pressure at 0.23 mg/kg, iv dosed via bolus dose followed by iv infusion at 5.1 ug/kg/min for 60 mins", "assay_type": "functional", "outline": "as §2"}, "[14]": {"test": "Fraction unbound in Sprague-Dawley rat plasma", "assay_type": "ADME, cell-free"}, "Rattus norvegicus [15]": {"tested_on": "Rattus norvegicus", "test": "In vivo antagonist activity at TRPV4 in iv dosed Sprague-Dawley rat assessed as inhibition of GSK1016790A-induced increase in lung wet weight by measuring lung weight/body weight ratio in at 0.23 mg/kg, iv dosed via bolus dose followed by iv infusion at 5.1 ug/kg/min for 60 mins", "assay_type": "functional", "outline": "as §2"}},
  "data": [
    {"smiles": "N#Cc1ccc(O[C@H]2CN(S(=O)(=O)c3ccc(Cl)cc3Cl)C[C@@H]2CO)cc1F", "note": "(racemic)", "values": [
      {"measurement": "IC50", "setting": "[1]", "result": 200, "unit": "nM"}
    ]},
    {"smiles": "N#Cc1ccc(O[C@H]2CN(S(=O)(=O)c3ccc(C(F)(F)F)cc3C#N)C[C@@]2(O)CO)cc1F", "values": [
      {"measurement": "Cpss", "setting": "[2]", "result": 40, "unit": "nM"},
      {"measurement": "clearance", "setting": "[3]", "result": 82, "unit": "mL/min/kg"},
      {"measurement": "CL free", "setting": "Rattus norvegicus [4]", "result": 1400, "unit": "mL/min/kg"},
      {"measurement": "chromatographic logD", "setting": "[5]", "result": 4.6},
      {"measurement": "inhibition", "setting": "Rattus norvegicus [6]", "result": "Dose-dependent effect"},
      {"measurement": "Cpss", "setting": "[7]", "result": 90, "unit": "nM"},
      {"measurement": "solubility", "setting": "[8]", "result": 90, "unit": "µM"},
      {"measurement": "inhibition", "setting": "Rattus norvegicus [9]", "result": "Dose-dependent effect"},
      {"measurement": "Cpss", "setting": "[10]", "result": 30, "unit": "nM"},
      {"measurement": "IC50", "setting": "[1]", "result": 1, "unit": "nM"},
      {"measurement": "bioavailability", "setting": "[11]", "result": 72, "unit": "%"},
      {"measurement": "MRT", "setting": "[12]", "result": 0.8, "unit": "h"},
      {"measurement": "inhibition (INH)", "setting": "Rattus norvegicus [13]", "result": 100, "unit": "%"},
      {"measurement": "fraction unbound", "setting": "[14]", "result": 0.049},
      {"measurement": "inhibition (INH)", "setting": "Rattus norvegicus [15]", "result": 100, "unit": "%"}
    ]},
    {"smiles": "N#Cc1ccc(OCC2(O)CCN(S(=O)(=O)c3ccc(Cl)cc3Cl)C2)cc1F", "note": "(racemic)", "values": [
      {"measurement": "IC50", "setting": "[1]", "result": 150, "unit": "nM"}
    ]},
    {"smiles": "N#Cc1ccc(OC2CCN(S(=O)(=O)c3ccc(Cl)cc3Cl)C2)cc1F", "note": "(racemic)", "values": [
      {"measurement": "IC50", "setting": "[1]", "result": 320, "unit": "nM"}
    ]},
    {"smiles": "N#Cc1ccc(OC[C@@H]2CN(S(=O)(=O)c3ccc(Cl)cc3Cl)C[C@H]2O)cc1F", "note": "(racemic)", "values": [
      {"measurement": "IC50", "setting": "[1]", "result": 1000, "unit": "nM"}
    ]},
    {"smiles": "N#Cc1ccc(O[C@H]2CN(S(=O)(=O)c3ccc(Cl)cc3Cl)C[C@H]2O)cc1F", "note": "(racemic)", "values": [
      {"measurement": "IC50", "setting": "[1]", "result": 100, "unit": "nM"}
    ]},
    {"smiles": "N#Cc1ccc(OCC2(O)CN(S(=O)(=O)c3ccc(Cl)cc3Cl)C2)cc1F", "values": [
      {"measurement": "IC50", "setting": "[1]", "result": 50, "unit": "nM"}
    ]},
    {"smiles": "N#Cc1ccc(O[C@H]2CN(S(=O)(=O)c3ccc(Cl)cc3Cl)C[C@@]2(O)CO)cc1F", "note": "(racemic)", "values": [
      {"measurement": "IC50", "setting": "[1]", "result": 4, "unit": "nM"}
    ]},
    {"smiles": "N#Cc1ccc(OCC2CCN(S(=O)(=O)c3ccc(Cl)cc3Cl)CC2)cc1F", "values": [
      {"measurement": "IC50", "setting": "[1]", "result": 6300, "unit": "nM"}
    ]},
    {"smiles": "N#Cc1ccc(O[C@H]2CN(S(=O)(=O)c3ccc(Cl)cc3Cl)C[C@]2(O)CO)cc1F", "note": "(racemic)", "values": [
      {"measurement": "IC50", "setting": "[1]", "result": 100, "unit": "nM"}
    ]},
    {"smiles": "N#Cc1ccc(OC[C@H]2CN(S(=O)(=O)c3ccc(Cl)cc3Cl)C[C@H]2O)cc1F", "note": "(racemic)", "values": [
      {"measurement": "IC50", "setting": "[1]", "result": 1500, "unit": "nM"}
    ]},
    {"smiles": "N#Cc1ccc(OCC2(O)CCN(S(=O)(=O)c3ccc(Cl)cc3Cl)CC2)cc1F", "values": [
      {"measurement": "clearance", "setting": "[3]", "result": 19, "unit": "mL/min/kg"},
      {"measurement": "CL free", "setting": "Rattus norvegicus [4]", "result": 1461, "unit": "mL/min/kg"},
      {"measurement": "chromatographic logD", "setting": "[5]", "result": 6.3},
      {"measurement": "solubility", "setting": "[8]", "result": 7.5, "unit": "µM"},
      {"measurement": "IC50", "setting": "[1]", "result": 130, "unit": "nM"},
      {"measurement": "bioavailability", "setting": "[11]", "result": 56, "unit": "%"},
      {"measurement": "MRT", "setting": "[12]", "result": 1.5, "unit": "h"},
      {"measurement": "fraction unbound", "setting": "[14]", "result": 0.013}
    ]},
    {"smiles": "N#Cc1ccc(O[C@H]2CN(S(=O)(=O)c3ccc(Cl)cc3Cl)C[C@@H]2O)cc1F", "note": "(racemic)", "values": [
      {"measurement": "IC50", "setting": "[1]", "result": 40, "unit": "nM"}
    ]},
    {"smiles": "N#Cc1ccc(O[C@H]2CN(S(=O)(=O)c3ccc(Cl)cc3Cl)C[C@H]2CO)cc1F", "note": "(racemic)", "values": [
      {"measurement": "IC50", "setting": "[1]", "result": 50, "unit": "nM"}
    ]},
    {"smiles": "N#Cc1ccc(OC[C@@]2(O)CN(S(=O)(=O)c3ccc(Cl)cc3Cl)C[C@@H]2O)cc1F", "note": "(racemic)", "values": [
      {"measurement": "IC50", "setting": "[1]", "result": 150, "unit": "nM"}
    ]}
  ]
}
